# Measured values reported in ChEMBL document CHEMBL3792365, “Dioxol and dihydrodioxin analogs of 2- and 3-phenylacetonitriles as potent anti-cancer agents with nanomolar activity against a variety of human cancer cells” (2016).
# Tests used:
# Format in all cases: functional
# [1] = Growth inhibition of human SKOV3 cells after 48 hrs by sulforhodamine B assay; conditions: SK-OV-3, 48 h
# How it was run: (§1)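 Five-dose concentration series run across a panel of 60 human tumour cell lines. GI50 is taken as the drug concentration giving a 50% reduction in net protein increase relative to untreated control cells.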
# [2] = Growth inhibition of human RPMI8226 cells after 48 hrs by sulforhodamine B assay; conditions: RPMI-8226, 48 h; how it was run: as §1
# [3] = Growth inhibition of human OVCAR3 cells after 48 hrs by sulforhodamine B assay; conditions: OVCAR-3, 48 h; how it was run: as §1
# M14 = test: Growth inhibition of human M14 cells after 48 hrs by sulforhodamine B assay; conditions: M14, 48 h
# How it was run: (§2)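 Five-dose testing against a 60-line human tumor cell panel. GI50 is the drug concentration giving a 50% reduction in net protein increase relative to untreated control cells.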
# [4] = Growth inhibition of human NCI-ADR-RES cells after 48 hrs by sulforhodamine B assay; how it was run: as §1
# [5] = Growth inhibition of human LOXIMVI cells after 48 hrs by sulforhodamine B assay; conditions: LOX IMVI; how it was run: as §2
# [6] = Growth inhibition of human PC3 cells after 48 hrs by sulforhodamine B assay; conditions: PC-3, 48 h; how it was run: as §1
# [7] = Growth inhibition of human SNB75 cells after 48 hrs by sulforhodamine B assay; conditions: SNB-75, 48 h; how it was run: as §1
# NCI-H23 = test: Growth inhibition of human NCI-H23 cells after 48 hrs by sulforhodamine B assay; conditions: NCI-H23, 48 h; how it was run: as §1
# [8] = Growth inhibition of human SF539 cells after 48 hrs by sulforhodamine B assay; conditions: SF-539, 48 h; how it was run: as §1
# SK-MEL-5 = test: Growth inhibition of human SK-MEL-5 cells after 48 hrs by sulforhodamine B assay; conditions: SK-MEL-5, 48 h; how it was run: as §1
# [9] = Growth inhibition of human DU145 cells after 48 hrs by sulforhodamine B assay; conditions: DU-145, 48 h; how it was run: as §2
# [10] = Growth inhibition of human UACC62 cells after 48 hrs by sulforhodamine B assay; conditions: UACC-62, 48 h
# How it was run: (§3)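 Five-dose testing across the 60-line human tumour cell panel. GI50 is the drug concentration that gives a 50% reduction in net protein increase relative to control cells.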
# [11] = Growth inhibition of human SW620 cells after 48 hrs by sulforhodamine B assay; conditions: SW-620, 48 h; how it was run: as §1
# [12] = Growth inhibition of human OVCAR4 cells after 48 hrs by sulforhodamine B assay; conditions: OVCAR-4, 48 h; how it was run: as §1
# NCI-H522 = test: Growth inhibition of human NCI-H522 cells after 48 hrs by sulforhodamine B assay; conditions: NCI-H522, 48 h; how it was run: as §1
# [13] = Growth inhibition of human HCC2998 cells after 48 hrs by sulforhodamine B assay; conditions: HCC 2998, 48 h; how it was run: as §2
# SR = test: Growth inhibition of human SR cells after 48 hrs by sulforhodamine B assay; how it was run: as §1
# [14] = Growth inhibition of human MOLT4 cells after 48 hrs by sulforhodamine B assay; conditions: MOLT-4, 48 h; how it was run: as §1
# ACHN = test: Growth inhibition of human ACHN cells after 48 hrs by sulforhodamine B assay; how it was run: as §2
# [15] = Growth inhibition of human IGROV1 cells after 48 hrs by sulforhodamine B assay; conditions: IGROV-1, 48 h; how it was run: as §2
# [16] = Growth inhibition of human SF268 cells after 48 hrs by sulforhodamine B assay; conditions: SF-268, 48 h; how it was run: as §1
# [17] = Growth inhibition of human HCT15 cells after 48 hrs by sulforhodamine B assay; conditions: HCT-15, 48 h; how it was run: as §2
# SK-MEL-28 = test: Growth inhibition of human SK-MEL-28 cells after 48 hrs by sulforhodamine B assay; conditions: SK-MEL-28, 48 h; how it was run: as §1
# [18] = Growth inhibition of human SF295 cells after 48 hrs by sulforhodamine B assay; conditions: SF-295, 48 h; how it was run: as §1
# A498 = test: Growth inhibition of human A498 cells after 48 hrs by sulforhodamine B assay; conditions: A498, 48 h; how it was run: as §2
# HT-29 = test: Growth inhibition of human HT-29 cells after 48 hrs by sulforhodamine B assay; conditions: HT-29, 48 h; how it was run: as §2
# A549 = test: Growth inhibition of human A549/ATCC cells after 48 hrs by sulforhodamine B assay; conditions: A549, 48 h; how it was run: as §2
# [19] = Growth inhibition of human Hs 578T cells after 48 hrs by sulforhodamine B assay; how it was run: as §2
# 786-0 = test: Growth inhibition of human 786-0 cells after 48 hrs by sulforhodamine B assay; conditions: 786-0, 48 h; how it was run: as §2
# [20] = Growth inhibition of human COLO205 cells after 48 hrs by sulforhodamine B assay; conditions: COLO 205, 48 h; how it was run: as §2
# MDA-MB-468 = test: Growth inhibition of human MDA-MB-468 cells after 48 hrs by sulforhodamine B assay; conditions: MDA-MB-468, 48 h; how it was run: as §2
# [21] = Growth inhibition of human HL-60(TB) cells after 48 hrs by sulforhodamine B assay; conditions: HL-60, 48 h
# How it was run: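 Five-dose study across the 60-cell human tumour panel. GI50 is the drug concentration giving a 50% reduction in net protein increase relative to control cells.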
# MDA-MB-435 = test: Growth inhibition of human MDA-MB-435 cells after 48 hrs by sulforhodamine B assay; conditions: MDA-MB-435, 48 h; how it was run: as §2
# [22] = Growth inhibition of human UO31 cells after 48 hrs by sulforhodamine B assay; conditions: UO-31, 48 h; how it was run: as §3
# [23] = Growth inhibition of human SNB19 cells after 48 hrs by sulforhodamine B assay; conditions: SNB-19, 48 h; how it was run: as §1
# SK-MEL-2 = test: Growth inhibition of human SK-MEL-2 cells after 48 hrs by sulforhodamine B assay; conditions: SK-MEL-2, 48 h; how it was run: as §1
# [24] = Growth inhibition of human HCT116 cells after 48 hrs by sulforhodamine B assay; conditions: HCT-116, 48 h; how it was run: as §2
# [25] = Growth inhibition of human HOP62 cells after 48 hrs by sulforhodamine B assay; conditions: HOP-62, 48 h; how it was run: as §2
# MCF7 = test: Growth inhibition of human MCF7 cells after 48 hrs by sulforhodamine B assay; conditions: MCF7, 48 h; how it was run: as §2
# CCRF-CEM = test: Growth inhibition of human CCRF-CEM cells after 48 hrs by sulforhodamine B assay; how it was run: as §2
# KM12 = test: Growth inhibition of human KM12 cells after 48 hrs by sulforhodamine B assay; conditions: KM12, 48 h; how it was run: as §2
# U-251 = test: Growth inhibition of human U251 cells after 48 hrs by sulforhodamine B assay; conditions: U-251, 48 h; how it was run: as §1
# [26] = Growth inhibition of human Caki1 cells after 48 hrs by sulforhodamine B assay; conditions: CAKI-1, 48 h; how it was run: as §2
# MDA-MB-231 = test: Growth inhibition of human MDA-MB-231 cells after 48 hrs by sulforhodamine B assay; conditions: MDA-MB-231, 48 h; how it was run: as §2
# [27] = Growth inhibition of human HOP92 cells after 48 hrs by sulforhodamine B assay; conditions: HOP-92, 48 h; how it was run: as §2
compound,measurement,setting,value
COc1ccc(/C=C/c2cc(OC)c(OC)c(OC)c2)cc1,GI50,[1],3.34 µM
same,GI50,[2],6.42 µM
same,GI50,[3],3.45 µM
same,GI50,M14,2.81 µM
same,GI50,[4],3.01 µM
same,GI50,[5],4.89 µM
same,GI50,[6],3.22 µM
same,GI50,[7],1.88 µM
same,GI50,NCI-H23,3.37 µM
same,GI50,[8],2.18 µM
same,GI50,SK-MEL-5,2.5 µM
same,GI50,[9],4.23 µM
same,GI50,[10],2.37 µM
same,GI50,[11],2.07 µM
same,GI50,[12],4 µM
same,GI50,NCI-H522,3.7 µM
same,GI50,[13],3.59 µM
same,GI50,SR,3.93 µM
same,GI50,[14],3.22 µM
same,GI50,ACHN,4.51 µM
same,GI50,[15],5.29 µM
same,GI50,[16],7.59 µM
same,GI50,[17],2.82 µM
same,GI50,SK-MEL-28,3.86 µM
same,GI50,[18],2.18 µM
same,GI50,A498,0.74 µM
same,GI50,HT-29,2.32 µM
same,GI50,A549,3.7 µM
same,GI50,[19],3.09 µM
same,GI50,786-0,5.42 µM
same,GI50,[20],2.07 µM
same,GI50,MDA-MB-468,2.22 µM
same,GI50,[21],3.14 µM
same,GI50,MDA-MB-435,1.04 µM
same,GI50,[22],3.69 µM
same,GI50,[23],4.85 µM
same,GI50,SK-MEL-2,3.95 µM
same,GI50,[24],3.23 µM
same,GI50,[25],3.14 µM
same,GI50,MCF7,1.66 µM
same,GI50,CCRF-CEM,2.89 µM
same,GI50,KM12,3.63 µM
same,GI50,U-251,3.07 µM
same,GI50,[26],3 µM
same,GI50,MDA-MB-231,3.74 µM
same,GI50,[27],7.23 µM
